# In the library only some 3.8% were active in any assay of this set; here they are far more common.
# KCNQ1 act: potentiators or activators of KCNQ1 channel, primary screen, cell-based, thallium flux, high-throughput; Potassium voltage-gated channel subfamily KQT member 1 (Homo sapiens), P51787; CHO-K1 KCNQ1, thallium flux FluxOR fluorescence; active compounds read high; B-score at 10 µM; hit rate 0.35% among 310,000; AID 2648, 2010;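 active = fluorescence ratio B-score, a plate-corrected score, at least three library SD, with initial intensity B-score within 5 SD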
#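 Assay system: stable KCNQ1 CHO-K1 line; medium: assay buffer, equal DMSO in all wells; timing: 90 min dye loading and 20 min compound exposure, both at room temperature; technique: kinetic FluxOR thallium fluorescence, 10-s 1-Hz baseline, 110-s post-stimulus read; read-out basis: B score of baseline-normalized fluorescence ratio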
# hERG rescue: hERG rescue from dofetilide block, primary screen, cell-based, CHO-hERG, FluxOR thallium flux, dofetilide IC70. Voltage-gated inwardly rectifying potassium channel KCNH2 (Homo sapiens), Q12809. dofetilide IC70 present. activation (rescue from dofetilide block), less the hit threshold, % at 10 µM. hit rate 0.51% among 310,000;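 active = activation above the mean of controls blocked by dofetilide plus 5 SD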;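 note: thallium influx through hERG after potassium depolarization seen as dye fluorescence rise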
# Kir21 block: inhibitors of mouse Kir2.1 inward-rectifier potassium channel; HEK293-Kir2.1, FluxOR thallium flux fluorescence; active compounds read low; AID 1672, 2009; B-score at 10 µM; Inward rectifier potassium channel 2 (Mus musculus), P35561; hit rate 0.85% among 310,000;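 active = fluorescence ratio B-score at or below minus 3 SD of library scores, with starting-brightness B-score within 2 SD, cut at about -4.2 in these data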;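 note: channel flux triggered by added potassium and thallium sulfate stimulus; B-score of peak minus minimum fluorescence over baseline after thallium stimulus; more negative B-score means stronger Kir2.1 block with less thallium influx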
# KCNK9 inh: KCNK9 potassium channel inhibitors, primary screen, HEK293 cells, thallium flux; Potassium channel subfamily K member 9 (Homo sapiens), Q9NPC2; B-score at 10 µM; hit rate 1.2% among 310,000; AID 488922, 2010; FluxOR thallium flux fluorescence; active compounds read low;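 active = ratio B-score over 3 SD below the library mean, with starting fluorescence within 5 SD of its mean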;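 note: negative B-score means less thallium flux so channel inhibition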
# Target sequence (Q9NPC2 whole entry, looked up): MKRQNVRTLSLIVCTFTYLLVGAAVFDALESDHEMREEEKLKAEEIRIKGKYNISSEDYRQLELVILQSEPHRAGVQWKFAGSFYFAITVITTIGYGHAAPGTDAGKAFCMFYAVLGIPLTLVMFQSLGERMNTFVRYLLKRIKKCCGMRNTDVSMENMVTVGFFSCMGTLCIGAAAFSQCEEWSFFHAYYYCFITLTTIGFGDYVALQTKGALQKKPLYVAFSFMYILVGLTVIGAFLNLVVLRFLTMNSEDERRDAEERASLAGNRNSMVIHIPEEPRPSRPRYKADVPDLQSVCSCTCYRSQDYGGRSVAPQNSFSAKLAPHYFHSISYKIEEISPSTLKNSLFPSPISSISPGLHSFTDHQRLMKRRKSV
# KCNQ1 inh: inhibitors of human KCNQ1 channel, primary screen, cell-based, thallium flux, high-throughput; CHO-K1 KCNQ1, FluxOR thallium flux fluorescence; active compounds read high; AID 2642, 2010; B-score at 10 µM; hit rate 1.3% among 310,000; Potassium voltage-gated channel subfamily KQT member 1 (Homo sapiens), P51787;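 active = compounds whose thallium flux B-score, printed positive for inhibition, exceeds three library SD while starting fluorescence stays within three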;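 note: channel opened by potassium depolarization with thallium stimulus after 20 min compound exposure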
# KCNK3 block: human KCNK3 channel inhibitors, primary screen, CHO cells, FluxOR thallium flux, B-score; Potassium channel subfamily K member 3 (Homo sapiens), O14649; B-score at 10 µM; hit rate 0.84% among 340,000; FluxOR fluorescence; active compounds read low;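 active = B-score under library mean minus 4 SD, starting fluorescence ratio at most library mean plus 5 SD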;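 note: more negative B-score means stronger inhibition of thallium flux through KCNK3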
# KCNK9 inh conf: KCNK9 potassium channel inhibitors, confirmation, HEK293 cells, thallium flux, duplicate; shares compounds with KCNK9 inh; FluxOR thallium flux fluorescence; inhibition, % at 10 µM; hit rate 43% among 4,900; AID 492992, 2010;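 active = thallium signal inhibited by more than 5 SD of the compound-free buffer control wells, on both duplicate plates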;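 note: 0% = assay buffer control wells without compound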
# Kir21 sel: mouse Kir2.1 channel inhibition, confirmation, selectivity assay for KCNK9 modulator project, cell-based, HEK293, thallium flux | Kir2.1 cells, FluxOR thallium flux fluorescence | hit rate 4% among 4,900 | shares compounds with KCNK9 inh | AID 492993, 2010 | inhibition, % at 10 µM;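 active = thallium signal drop more than 5 SD beyond the mean of the no-compound control wells, seen in both duplicate plates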;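 note: signal is fluorescence rise after thallium addition divided by baseline fluorescence; plate controls were assay buffer only for no effect and full block by chlorpromazine control for full effect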
# KCNK9 uninduced: thallium flux in non-induced HEK293 cells, confirmation, counter-screen for KCNK9 inhibitor project, cell-based, second counter screen, non-induced KCNK9-HEK293. FluxOR thallium flux. inhibition, % at 10 µM. hit rate 40% among 4,900. shares compounds with KCNK9 inh;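 active = thallium signal drop beyond 5 SD of the untreated control mean, on both duplicate plates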;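 note: plate controls were buffer only IC0 wells for no effect and SID17386958 at its maximal inhibitory level for full effect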
# The depositor's hits bear a star; i = inactive; · = no result shown.
SMILES,KCNQ1 act,hERG rescue,Kir21 block,KCNK9 inh,KCNQ1 inh,KCNK3 block,KCNK9 inh conf,Kir21 sel,KCNK9 uninduced
CC(C)CN(CC(C)C)S(=O)(=O)N1CCC(C(=O)NCCN2CCOCC2)CC1,i,-4.7,-0.03,i,i,i,·,·,·
O=C(/C=C/c1ccccc1Cl)N(c1ccccn1)C1CCCCC1,i,-7.1,-0.14,-12.2*,i,i,58.0%*,i,32.0%*
CCOC(=O)C1=C(CSc2nc(C)cc(C)c2C#N)OC(N)=C(C#N)C1c1ccccc1 (configuration not stated),i,-15.8,1.56,-13.5*,i,i,55.5%*,i,47.5%*
CNc1ccccc1C(C)(C)c1cc(-c2cccc([N+](=O)[O-])c2)no1,i,0.7,0.11,i,i,i,·,·,·
CCN(CC)S(=O)(=O)c1ccc(N2CCOCC2)c(NC(=O)C23CC4CC(CC(Cl)(C4)C2)C3)c1,i,-9.7,0.65,i,i,i,i,i,i
CCOC(=O)C1=C(C)N(C)C(=O)NC1c1c(C)nn(-c2ccc(C)cc2)c1Cl (configuration not stated),i,-11.8,-0.05,i,i,i,i,i,i
COc1ccc(-c2csc(N(Cc3ccco3)C(=O)c3cccs3)n2)cc1,i,-20.6,-2.23,-9.37*,i,i,50.0%*,i,39.5%*
O=C(c1cccc(S(=O)(=O)N2CCc3ccccc3C2)c1)N1CCN(c2ccccc2)CC1,i,-6.4,-0.18,i,i,i,·,·,·
N/C(=N\OC(=O)Cc1ccc(-c2ccccc2)cc1)c1ccncc1,i,-5.6,-0.96,i,i,i,30.0%*,i,i
Oc1c(Br)cc(/C=N/NC(=S)NCc2ccco2)cc1Br,i,-1.5,0.55,i,i,i,·,·,·
COc1ccccc1OCCOCCOc1ccccc1Cl,i,-2.0,0.14,i,i,i,i,i,i
COCCCNC(=O)C[C@H]1C[C@H](C(=O)N2CCCCC2)[C@@]2(C)c3[nH]c4ccc(Cl)cc4c3CCN2C1=O,·,·,·,·,·,i,·,·,·
Cc1nn(-c2ccccc2)c(N)c1Sc1cccc([N+](=O)[O-])c1,i,-9.4,0.55,-12.6*,i,i,66.5%*,i,29.0%*
CC1CC(C)CN(S(=O)(=O)c2ccc(NC(=O)C3COc4ccccc4O3)cc2)C1 (configuration not stated),i,-6.3,-0.25,i,i,i,i,i,i
CC12CN3CCN(CC(C3)/C1=N/N=C/c1cccc([N+](=O)[O-])c1)C2,i,-9.8,-1.27,i,i,i,·,·,·
CCn1cc(C2=NC(CC(C)C)CO2)c2ccccc21 (configuration not stated),i,-11.6,0.03,i,i,i,i,i,i
Cc1ccc(S(=O)(=O)N2CCN(C(=O)COC(=O)c3ncc(Cl)c(Cl)c3Cl)CC2)c(C)c1,·,·,·,·,·,i,·,·,·
COc1ccc(/C=N/NC(=O)CSc2nnc(CCCc3ccc(OC)c(C)c3)o2)cc1,i,-15.6,1.93,i,i,i,i,i,i
CCOC(=O)c1c(-c2cccc([N+](=O)[O-])c2)csc1NC(=O)C1CC1,i,-8.4,-0.76,-8.32*,i,i,23.5%*,i,24.5%*

# Screens from PubChem BioAssay.
